Reference: ChEMBL document CHEMBL4177764 (J Med Chem, 2018)
Calls of active or inactive are those of the source. The calls are words filed in the database; no cut-off is given here.

Columns and labels:
Format in all cases: cell-based
[1] = target: Tyrosine-protein kinase Fer (Homo sapiens) (UniProt P16591); test: Induction of FER degradation in human KARPAS299 cells at 0.01 to 1 uM after 16 hrs by immunoblot method
[2] = target: T1, Aurora kinase A (Homo sapiens) (UniProt O14965); test: Induction of aurora A degradation in human NCI-H3122 cells at 0.01 to 1 uM after 16 hrs by immunoblot method
T1 sequence (whole entry): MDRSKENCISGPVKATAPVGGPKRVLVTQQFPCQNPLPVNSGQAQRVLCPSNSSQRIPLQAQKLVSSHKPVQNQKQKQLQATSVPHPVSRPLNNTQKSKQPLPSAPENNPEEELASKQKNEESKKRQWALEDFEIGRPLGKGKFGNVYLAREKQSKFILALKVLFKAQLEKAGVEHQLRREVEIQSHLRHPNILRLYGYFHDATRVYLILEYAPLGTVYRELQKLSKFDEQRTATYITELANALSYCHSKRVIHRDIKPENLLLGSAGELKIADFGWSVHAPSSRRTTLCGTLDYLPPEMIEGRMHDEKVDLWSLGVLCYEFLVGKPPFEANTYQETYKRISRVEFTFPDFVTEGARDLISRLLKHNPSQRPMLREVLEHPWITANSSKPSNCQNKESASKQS
How it was run: (§1)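 H3122 (EML4-ALK NSCLC) and Karpas 299 (NPM-ALK ALCL) cells were exposed to dose titrations for 16 h. ALK and Aurora A levels were then assessed by immunoblot.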

[3] = target: T2, ALK tyrosine kinase receptor (Homo sapiens, UniProt Q9UM73); test: Induction of ALK degradation in human CHLA20 cells at 100 nM after 16 hrs in presence of pomalidomide and ABCB1 inhibitor tariquidar by immunoblot method
T2 sequence (Q9UM73 19-1620 limits assumed): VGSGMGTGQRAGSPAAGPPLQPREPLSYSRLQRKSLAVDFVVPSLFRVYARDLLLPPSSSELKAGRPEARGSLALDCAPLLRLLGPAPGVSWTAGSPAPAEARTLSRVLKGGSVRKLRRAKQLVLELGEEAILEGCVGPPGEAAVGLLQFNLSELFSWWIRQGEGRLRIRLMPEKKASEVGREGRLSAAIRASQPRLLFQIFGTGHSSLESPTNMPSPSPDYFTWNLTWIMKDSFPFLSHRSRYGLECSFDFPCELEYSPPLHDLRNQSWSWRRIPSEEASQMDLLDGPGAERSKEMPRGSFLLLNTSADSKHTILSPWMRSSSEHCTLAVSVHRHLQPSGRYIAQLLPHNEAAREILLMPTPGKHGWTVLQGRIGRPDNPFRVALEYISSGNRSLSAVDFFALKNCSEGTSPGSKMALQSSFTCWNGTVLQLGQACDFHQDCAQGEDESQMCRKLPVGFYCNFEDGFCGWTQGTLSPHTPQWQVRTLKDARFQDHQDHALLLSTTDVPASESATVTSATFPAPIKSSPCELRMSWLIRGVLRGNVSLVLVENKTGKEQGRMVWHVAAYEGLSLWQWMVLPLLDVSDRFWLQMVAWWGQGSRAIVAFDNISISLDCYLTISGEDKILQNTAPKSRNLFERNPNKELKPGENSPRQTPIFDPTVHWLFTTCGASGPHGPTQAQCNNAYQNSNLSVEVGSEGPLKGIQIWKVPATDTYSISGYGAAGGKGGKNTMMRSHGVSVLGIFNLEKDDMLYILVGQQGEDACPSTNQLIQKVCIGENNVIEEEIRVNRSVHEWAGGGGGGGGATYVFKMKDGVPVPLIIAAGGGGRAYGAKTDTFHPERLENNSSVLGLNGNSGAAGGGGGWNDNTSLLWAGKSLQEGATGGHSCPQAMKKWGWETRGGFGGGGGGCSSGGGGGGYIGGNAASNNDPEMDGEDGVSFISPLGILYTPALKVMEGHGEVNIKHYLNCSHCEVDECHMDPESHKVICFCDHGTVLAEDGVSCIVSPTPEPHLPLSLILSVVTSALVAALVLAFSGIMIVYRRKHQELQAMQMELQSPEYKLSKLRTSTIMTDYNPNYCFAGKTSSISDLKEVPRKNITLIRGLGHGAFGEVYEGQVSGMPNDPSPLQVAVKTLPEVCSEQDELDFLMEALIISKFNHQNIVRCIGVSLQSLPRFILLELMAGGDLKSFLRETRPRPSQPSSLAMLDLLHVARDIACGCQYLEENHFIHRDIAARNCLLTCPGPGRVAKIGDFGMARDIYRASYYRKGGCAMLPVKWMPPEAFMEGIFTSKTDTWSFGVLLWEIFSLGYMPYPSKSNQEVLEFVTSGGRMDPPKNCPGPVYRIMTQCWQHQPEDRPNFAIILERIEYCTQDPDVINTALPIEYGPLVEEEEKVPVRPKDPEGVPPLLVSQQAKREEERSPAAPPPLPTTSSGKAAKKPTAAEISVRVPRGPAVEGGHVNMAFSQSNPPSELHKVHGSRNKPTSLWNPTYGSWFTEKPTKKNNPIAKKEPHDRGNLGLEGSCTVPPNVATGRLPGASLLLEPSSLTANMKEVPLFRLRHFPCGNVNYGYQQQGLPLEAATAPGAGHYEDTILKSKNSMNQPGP
How it was run: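 CHLA20 cells were kept with 125 nM tariquidar and pre-treated for 2 h with DMSO, carfilzomib, MLN4924, pomalidomide, TAE684 or LDK378. A 16 h degrader treatment followed, with immunoblot readout of ALK.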

[4] = target: T1, Aurora kinase A (Homo sapiens); test: Induction of aurora A degradation in human Kelly cells at 10 to 160 nM after 16 hrs by immunoblot method
How it was run: (§2)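 Kelly and CHLA20 neuroblastoma cells were treated with dose titrations for 16 h, then Aurora A was detected by immunoblot. CHLA20 cells were always co-treated with 125 nM tariquidar, an ABCB1 inhibitor.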

[5] = target: T1, Aurora kinase A (Homo sapiens); test: Induction of aurora A degradation in human CHLA20 cells at 10 to 160 nM after 16 hrs by immunoblot method; how it was run: as §2
[6] = target: T1, Aurora kinase A (Homo sapiens); test: Induction of aurora A degradation in human KARPAS299 cells at 0.01 to 1 uM after 16 hrs by immunoblot method; how it was run: as §1
[7] = target: Signal transducer and activator of transcription 3 (Homo sapiens) (UniProt P40763); test: Inhibition of STAT3 phosphorylation at Y705 in human CHLA20 cells at 250 nM after 6 to 48 hrs in presence of ABCB1 inhibitor tariquidar by immunoblot method
Chain of Signal transducer and activator of transcription 3 (Homo sapiens) (P40763 whole entry): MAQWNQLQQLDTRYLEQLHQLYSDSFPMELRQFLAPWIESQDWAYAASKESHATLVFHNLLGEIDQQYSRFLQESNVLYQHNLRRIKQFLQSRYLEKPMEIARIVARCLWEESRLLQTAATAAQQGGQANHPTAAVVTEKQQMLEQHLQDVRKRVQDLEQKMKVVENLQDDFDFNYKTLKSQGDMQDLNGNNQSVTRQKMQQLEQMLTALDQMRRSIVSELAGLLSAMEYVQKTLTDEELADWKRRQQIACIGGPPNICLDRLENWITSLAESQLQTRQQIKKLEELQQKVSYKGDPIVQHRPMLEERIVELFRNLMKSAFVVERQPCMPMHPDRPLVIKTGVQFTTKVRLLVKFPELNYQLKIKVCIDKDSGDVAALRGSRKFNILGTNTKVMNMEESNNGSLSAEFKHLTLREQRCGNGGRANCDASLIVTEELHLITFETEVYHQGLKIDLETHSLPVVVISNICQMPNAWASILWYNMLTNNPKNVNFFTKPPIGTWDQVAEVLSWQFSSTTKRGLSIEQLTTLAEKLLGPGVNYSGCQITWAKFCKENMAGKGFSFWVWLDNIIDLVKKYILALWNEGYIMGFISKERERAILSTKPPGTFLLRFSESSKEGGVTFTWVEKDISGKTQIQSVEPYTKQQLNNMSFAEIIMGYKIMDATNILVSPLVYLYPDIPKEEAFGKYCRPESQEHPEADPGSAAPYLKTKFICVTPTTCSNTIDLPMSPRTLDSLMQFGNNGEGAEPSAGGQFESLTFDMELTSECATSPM

[8] = target: T2, ALK tyrosine kinase receptor; test: Induction of ALK degradation in human Kelly cells assessed as decrease in ALK phosphorylation at Y1507 at 250 nM after 6 to 48 hrs by immunoblot method
[9] = target: Signal transducer and activator of transcription 3 (Homo sapiens) (UniProt P40763); test: Inhibition of STAT3 phosphorylation at Y705 in human Kelly cells at 250 nM after 6 to 48 hrs by immunoblot method
[10] = target: T2, ALK tyrosine kinase receptor; test: Induction of ALK degradation in human CHLA20 cells assessed as decrease in ALK phosphorylation at Y1507 at 250 nM after 6 to 48 hrs in presence of ABCB1 inhibitor tariquidar by immunoblot method

Chain of Tyrosine-protein kinase Fer (Homo sapiens) (P16591 whole entry, looked up): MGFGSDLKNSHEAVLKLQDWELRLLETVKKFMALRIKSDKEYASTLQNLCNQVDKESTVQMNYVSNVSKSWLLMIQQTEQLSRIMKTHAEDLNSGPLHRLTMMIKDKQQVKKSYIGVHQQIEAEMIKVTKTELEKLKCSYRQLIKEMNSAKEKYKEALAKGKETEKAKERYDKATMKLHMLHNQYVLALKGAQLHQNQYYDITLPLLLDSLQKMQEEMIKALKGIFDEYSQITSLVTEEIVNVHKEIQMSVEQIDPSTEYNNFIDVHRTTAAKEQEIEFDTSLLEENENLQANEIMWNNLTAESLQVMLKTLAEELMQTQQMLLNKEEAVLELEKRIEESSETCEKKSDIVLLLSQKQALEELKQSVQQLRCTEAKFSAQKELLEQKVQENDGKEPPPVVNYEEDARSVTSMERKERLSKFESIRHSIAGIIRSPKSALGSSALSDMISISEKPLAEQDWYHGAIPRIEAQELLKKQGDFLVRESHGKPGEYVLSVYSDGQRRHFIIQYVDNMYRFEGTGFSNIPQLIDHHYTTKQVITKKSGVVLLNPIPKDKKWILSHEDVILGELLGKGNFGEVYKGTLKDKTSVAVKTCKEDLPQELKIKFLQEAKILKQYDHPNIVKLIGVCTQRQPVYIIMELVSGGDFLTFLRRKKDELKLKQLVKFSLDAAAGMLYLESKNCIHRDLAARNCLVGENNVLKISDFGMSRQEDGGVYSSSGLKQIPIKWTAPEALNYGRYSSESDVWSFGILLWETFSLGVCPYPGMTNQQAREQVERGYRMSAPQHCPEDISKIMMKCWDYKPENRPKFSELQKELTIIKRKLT

Activity [1]	Activity [2]	Activity [3]	Activity [4]	Activity [5]	Activity [6]	inhibition [7]	Activity [8]	inhibition [9]	Activity [10]	Structure (SMILES)
Active	Active	inactive	Active	Active	Active	–	–	–	–	COc1cc(N2CCN(CCOCCOCCNC(=O)CNc3cccc4c3C(=O)N(C3CCC(=O)NC3=O)C4=O)CC2)ccc1Nc1ncc(Cl)c(Nc2ccccc2S(=O)(=O)C(C)C)n1 (configuration not stated)
Active	–	inactive	–	–	–	Active	Active	Active	Active	Cc1cc(Nc2ncc(Cl)c(Nc3ccccc3S(=O)(=O)C(C)C)n2)c(OC(C)C)cc1C1CCN(CCOCCOCCNC(=O)CNc2cccc3c2C(=O)N(C2CCC(=O)NC2=O)C3=O)CC1 (configuration not stated)
